Assay outcomes deposited in PubChem by The Scripps Research Institute Molecular Screening Center.
This is a sample that favours compounds with a hit; in the whole collection about 2.6% have one here.
mABHD4 FP: inhibits mouse alpha/beta hydrolase domain 4. 370,000 compounds, 0.54% hits. purified mABHD4, FP-Rh probe fluorescence polarization. inhibition, % at 8.92 µM;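 active = inhibition exceeding the mean over every tested compound plus 3 SD, cut at about 30% in these data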
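Test system: mABHD4 protein; Read-out basis: % inhibition; Incubation: 45 min + 60 min at 25 °C; Repeats: single replicate; Technique: fluorescence polarization with parallel and perpendicular emission, 525/598 nm; Compound: 8.92 µM, single dose; Benchmarks: full inhibition S159A mutant plus DMSO, zero as sample-well median.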
HTRA1 inh: HTRA1 (human) protease inhibition. recombinant HTRA1, FP-rhodamine activity-based probe, fluorescence polarization. inhibition, % at 5.96 µM. 340,000 compounds, 0.5% hits; in the data active = inhibition above about 36%
TCR-CD3 inh: human TCR-CD3 binding inhibition. TAMRA-labeled TCR probe fluorescence, biochemical. inhibition, % at 9.4 µM. 360,000 compounds, 0.37% hits; in the data active = inhibition above about 19%;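 also: recombinant mutant TCR 2C K166C tagged with TAMRA read by polarization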
PRMT1 FP inh: blocks human protein arginine methyltransferase 1; Q99873; recombinant PRMT1, activity-based probe fluorescence polarization; inhibition, % at 2.79 µM; 370,000 compounds, 1.3% hits;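 active = inhibition above about 21% made by adding two undisclosed values, limit read from the data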
Target sequence (Q99873 whole entry, looked up): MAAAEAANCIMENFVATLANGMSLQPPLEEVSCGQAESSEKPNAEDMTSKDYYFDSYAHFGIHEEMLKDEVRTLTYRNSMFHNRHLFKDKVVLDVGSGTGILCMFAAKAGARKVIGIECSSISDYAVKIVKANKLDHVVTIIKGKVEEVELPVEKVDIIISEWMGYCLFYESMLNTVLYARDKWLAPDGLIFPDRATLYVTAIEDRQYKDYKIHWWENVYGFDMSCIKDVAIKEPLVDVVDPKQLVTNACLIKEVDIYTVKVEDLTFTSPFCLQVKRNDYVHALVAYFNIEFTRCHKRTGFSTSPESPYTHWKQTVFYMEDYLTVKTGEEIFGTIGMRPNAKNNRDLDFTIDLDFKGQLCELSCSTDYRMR
SIAE primary: human SIAE inhibition, primary screen; Q9HAT2; SIAE FP-Rh probe binding, fluorescence polarization; inhibition, % at 9.66 µM; 370,000 compounds, 0.69% hits; AID 1053197;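 active = inhibition above a cutoff: mean of compounds within the control limits plus 3 SD of those, cut at about 17% in these data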
SIAE confirm: confirmation of human SIAE inhibitors | shares compounds with SIAE primary | SIAE FP-Rh activity-based probe, fluorescence polarization | inhibition, % at 9.66 µM | 2,300 compounds, 13% hits | AID 1117263;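 active = mean inhibition of the replicates above the hit cutoff set in the primary screen, cut at about 17% in these data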;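 also: inhibitors lower polarization as more probe stays unbound to SIAE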
Numbers stand for hits; n = inactive; x = not tested or not shown; ! = not confirmed by another sample.

SMILES | mABHD4 FP | HTRA1 inh | TCR-CD3 inh | PRMT1 FP inh | SIAE primary | SIAE confirm
CC(C)c1ccc(NC2CCCN(C(=O)CN3C(=O)CSC3=O)C2)cc1 (stereo not given) | n | n | n | n | 17 | n
Cn1cc([N+](=O)[O-])c(C(=O)N/N=C/c2ccncc2)n1 | n | n | n | n | 17 | n
COC(=O)[C@]12C[C@H](CC(=O)N3CCSCC3)C(=O)N(CCc3ccc(OC)c(OC)c3)C1=C[C@H](C1CCCC1)O[C@@H]2C | n | x | x | n | n | x
COc1ccc(CNC(=O)C2CSC(=O)C2)cc1 (stereo not given) | n | n | n | n | 20.2 | n
Cc1nc2sc(C(=O)NC3CC3)c(N)c2c(C)c1Cl | n | x | x | n | n | x
Nc1ccccc1SC1CC(=O)N(c2ccc3c(c2)OCO3)C1=O (stereo not given) | n | x | n | n | n | x
CCC(=O)c1c(CC)c2n3c1CC[C@H]3CCC2 | n | n | n | n | 17 | n
CN(C)c1ccc(NC(=O)CSc2nnc(C3CCCCC3)n2N)cc1 | n | n | n | n | 20.3 | n
Cc1ccc2cc(C3CC(c4ccco4)=NN3C(=O)CCC(=O)O)c(Cl)nc2c1 (stereo not given) | n | n | n | n | n | x
COc1ccccc1/C=C/C(=O)NCC(=O)N1CCC(N(C)C2CCCC2)CC1 | n | n | n | n | n | x
Nn1c(Nc2ccccc2)nc2ccccc21 | n | n | n | n | 23 | n
C=CCNc1nc(NCc2ccc(NC(C)=O)cc2)c2sc(-c3ccccc3)cc2n1 | n | x | n | n | 39 | 37
CCN(CC)c1ccc(-c2nn3c(-c4ccccc4Cl)nnc3s2)cc1 | n | x | x | n | n | x
CCOC(=O)C(O)(C1C(=O)CC(C)(C)CC1=O)C(F)(F)F (stereo not given) | n | n | n | n | 33.1 | 18.7
Cc1ccc(N=CC2=C(O)CC(C)(C)CC2=O)nc1 | n | n | n | n | n | x
O=C1C(Cl)=C(N2CCCCC2)C(=O)N1c1ccccc1Cl | n | n | n | n | n | x
C=CC(=O)Nc1cccc(Oc2nc(Nc3ccc(N4CCN(C)CC4)cc3OC)ncc2Cl)c1 | n | x | n | n | 19.8 | n
CC(CCN1CCC(C(O)(c2ccccc2)c2ccccc2)CC1)Oc1cccc(F)c1 (stereo not given) | n | x | x | n | n | x
COc1ccc(CN(CCN2CCOCC2)C(=O)c2cc(F)ccc2C)cc1OC | n | x | x | n | n | x
O=C(OC12CCCN(C1)/C(=C/c1ccncc1)C2)c1ccc(Cl)cc1 (stereo not given) | n | x | x | n | n | x
COCCN(CCOC)C(=O)[C@H](CCc1ccccc1)NC(=O)[C@H]1O[C@@H](n2cnc3c(N)ncnc32)[C@H](O)[C@@H]1O | n | x | n | n | n | x
Clc1ccc(-c2csc(N3CCCCCC3)n2)cc1 | n | n | n | n | 76.2 | n
O=C(NC(=S)NNC(=O)c1cccs1)c1ccco1 | n | n | n | n | 19.2 | n
N#Cc1cccc(NC(=O)OCCCN2CCC3(CCCCC3)C2=O)c1 | n | x | x | n | n | x
C#CCN1CC(N(C)CCOC(=O)CSc2ccccc2)CS1(=O)=O (stereo not given) | n | x | x | n | n | x
SMILES | mABHD4 FP | HTRA1 inh | TCR-CD3 inh | PRMT1 FP inh | SIAE primary | SIAE confirm
NC(=S)N/N=C/c1ccccc1 | n | n | n | n | n | x
CCC[C@H]1[C@@H](NCC2CCCCC2)CC[C@@]23CCCN2C(=O)CCC[C@@H]13 | n | x | x | n | n | x
CCCc1cc(=O)oc2cc(C)cc(OCC(=O)NCc3cccnc3)c12 | n | n | n | n | 18 | n
N#Cc1c(/N=C/c2cccnc2)sc2c1CCCC2 | n | x | n | n | 22 | n
C=CCN1[C@@H](C)COc2cccc(F)c2S1(=O)=O | n | x | x | n | n | x
Cc1ccc2nc(CN(C)C(=O)[C@@H](Cc3ccccc3)NC(=O)[C@H]3O[C@@H](n4cnc(C(N)=O)n4)[C@H](O)[C@@H]3O)[nH]c2c1 | n | x | n | n | 68.0 | 74.4
COc1ccccc1N1CCN(/N=C/c2cc(OC)c(O)c(OC)c2)CC1 | n | n | n | n | 20 | n
S=C1NC[C@H](Cc2ccccc2)N1CC1CCN(CCCC2CCCCC2)CC1 | n | x | n | n | n | x
CC(=O)NNC(=O)CCn1c2c(c3ccccc31)CCCC2 | n | n | n | n | 20.2 | n
CN(C)c1ccc(-c2csc(C(O)c3ccc(F)c(F)c3)n2)cc1 (stereo not given) | n | x | n | n | 17.1 | n
CCOC(=O)c1sc2nc(C)cc(C)c2c1N | n | n | n | n | n | x
O=C(O)c1cc(N=Nc2c(O)ccc3ccccc23)cc(C(=O)O)c1 | n | n | n | n | n | x
COc1ccc(-n2c(Cc3cccn3C)nnc2SCC(=O)N2CCC(C)CC2)cc1 | n | n | n | n | n | x
COc1cc(/C=N/NC(=O)NC23CC4CC(CC(C4)C2)C3)ccc1O | n | n | n | n | n | x
COc1ccccc1NS(=O)(=O)c1cc(NC(=O)C(C)(C)C)ccc1N1CCOCC1 | n | n | n | n | n | x
COc1ccc(NC(=O)c2cc3c(Cl)nc4ccccc4c3s2)cc1OC | n | n | n | n | 25.6 | n
CC(C)=NNc1cc([N+](=O)[O-])cc2c1C(=O)N(C)S2=O (stereo not given) | n | n | n | n | 17.2 | n
CC(=O)NCCC(=O)Nc1sc2c(c1-c1nc3ccccc3[nH]1)CCCC2 | n | n | n | n | n | x
O=[N+]([O-])c1ccc(-c2ccc(/C=N/O)o2)cc1 | n | x | n | n | 25 | n
COCc1[nH]nc2c1C(c1ccccc1)N(Cc1ccccc1)C2=O (stereo not given) | n | x | n | n | n | x
Cn1cc(/C=N\NC(=O)C2COc3ccccc3O2)c2ccccc21 (stereo not given) | n | x | n | n | 20 | n
O=C(Nc1ccc(N2CCCC2)cc1)c1cccc(F)c1 | n | n | n | n | 17.6 | n
Cc1ccc(N=C(NO)c2nonc2N)cc1 | n | n | n | n | 41 | n
O=C(O)CSCC(=O)N1CCN(S(=O)(=O)c2ccccc2)CC1 | n | n | n | n | 20.8 | n
CCOC(=O)[C@@H]1CSCCS(=O)(=O)N1Cc1ccc(C(F)(F)F)cc1 | n | x | n | n | n | x
C[C@H]1[C@@H](OC(=O)N2CCN(c3ccccc3)CC2)CC[C@@]23CCCN2C(=O)CCC[C@@H]13 | n | x | x | n | n | x
COc1ccc(-c2[nH]c(-c3cc(OC)c4c(c3)OCO4)nc2-c2ccccc2)cc1 | n | n | n | n | 26 | n
CC(C)c1ccc(N2C(=O)C(Cl)=C(N3CCOCC3)C2=O)cc1 | n | n | n | n | n | x
Nc1cccc(C2=Nc3cccc4cccc(c34)N2)c1 | n | n | n | n | 44.6 | n
